The source of these data is ChEMBL document CHEMBL1136495, “Synthesis of new 3-arylisoquinolinamines: effect on topoisomerase I inhibition and cytotoxicity” (Bioorg Med Chem Lett, 2003).

The subject of one test is SK-OV-3. Put plainly: Cytotoxic activity against SKOV-3 human ovarian tumor cell line, using sulforhodamine B (SRB) assay. In kind it is functional, cell-based. The method, boiled down:
(§1)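 In vitro sulforhodamine B (SRB) staining assay on human tumor cell lines. Values are reported as IC50 for cytotoxicity.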

Test [1] has as its target T1, DNA topoisomerase 1 (Homo sapiens) (UniProt P11387).
T1 sequence (whole entry): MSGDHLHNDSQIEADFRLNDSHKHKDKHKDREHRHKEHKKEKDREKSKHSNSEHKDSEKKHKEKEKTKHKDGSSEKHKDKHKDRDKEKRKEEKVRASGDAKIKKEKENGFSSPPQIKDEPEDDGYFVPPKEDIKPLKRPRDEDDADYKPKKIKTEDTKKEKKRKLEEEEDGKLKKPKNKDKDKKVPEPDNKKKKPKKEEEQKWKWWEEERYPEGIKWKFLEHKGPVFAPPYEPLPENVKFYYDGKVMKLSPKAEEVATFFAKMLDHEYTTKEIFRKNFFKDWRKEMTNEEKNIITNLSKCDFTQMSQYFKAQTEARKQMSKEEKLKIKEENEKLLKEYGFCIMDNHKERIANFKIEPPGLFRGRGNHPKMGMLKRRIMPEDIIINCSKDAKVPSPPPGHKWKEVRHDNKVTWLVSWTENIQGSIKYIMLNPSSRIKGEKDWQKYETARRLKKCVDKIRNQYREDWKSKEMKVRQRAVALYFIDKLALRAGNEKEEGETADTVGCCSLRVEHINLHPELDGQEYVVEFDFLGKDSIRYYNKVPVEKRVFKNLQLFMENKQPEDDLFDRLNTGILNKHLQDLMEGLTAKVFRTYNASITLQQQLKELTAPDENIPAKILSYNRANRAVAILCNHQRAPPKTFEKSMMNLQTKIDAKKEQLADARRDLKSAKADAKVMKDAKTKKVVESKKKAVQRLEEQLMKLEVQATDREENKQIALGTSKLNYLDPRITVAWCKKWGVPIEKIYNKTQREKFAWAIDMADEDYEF
Put plainly: Inhibitory activity against Topoisomerase I in supercoiled DNA unwinding assay method; Weak activity.

In the next test the test system is SK-MEL-2. Kind of test: Cytotoxic activity against SK-MEL-2 human melanoma cell line, using sulforhodamine B (SRB) assay. The class given is functional, cell-based. The gist of the method:
as §1

For another test, the system named is A549. Kind of test: Cytotoxic activity against A 549 human lung tumor cell line, using sulforhodamine B (SRB) assay. The class given is functional, cell-based. The method, boiled down:
as §1

The subject of another test is HCT-15. Put plainly: Cytotoxic activity against HCT 15 human colon tumor cell line, using sulforhodamine B (SRB) assay. In kind it is functional, cell-based. The method, boiled down: as §1
In test [2] the test system is OCI-AML2. Put plainly: Cytotoxic activity against D100 daunorubicin (100 nM) resistant AML-2 cell line was determined. The class given is functional.
For test [3], the system named is OCI-AML2. Kind of test: Cytotoxic activity against DX-100: doxorubicin (100 ng/mL) resistant AML-2 cell line was determined. The class given is functional.
For test [4], the system named is OCI-AML2. Kind of test: Cytotoxic activity against wild type AML-2 leukemia cell line was determined. In kind it is functional.
The target in test [5] is T1, DNA topoisomerase 1 (Homo sapiens). Kind of test: Inhibitory activity against Topoisomerase I was determined by the supercoiled DNA unwinding assay method; Greater activity than Camptothecin.

As to `Cc1cccc(-c2cc3cc(C)ccc3c(NCc3ccccc3)n2)c1`, the half-inhibitory concentration (IC50) in the test with SK-OV-3 came out at 146 µM; in the test with SK-MEL-2, 88.7 µM; in the test on A549 it was 171 µM; with HCT-15, 111 µM. Moreover, the Activity entry in test [1] is “Weak activity”.

In the case of `Cc1ccc2c(N)nc(-c3ccccc3C)cc2c1.Cl`, the IC50 with SK-OV-3 was 0.21 µM; with SK-MEL-2, 0.14 µM; in the test on A549, 0.17 µM; with HCT-15, 0.17 µM. The Activity in the test with OCI-AML2 [2] was determined as 0.0027 µg/mL. Also, the Cytotoxicity with OCI-AML2 [3] came out at 0.0056 µg/mL; in the test with OCI-AML2 [4], 0.0078 µg/mL.

`CCN1CCN(c2nc(-c3ccccc3)cc3cc(C)ccc23)CC1`: the IC50 with SK-OV-3 was 41.8 µM; in the test with SK-MEL-2 it was 11.9 µM; with A549, 18.2 µM; in the test on HCT-15, 2.42 µM.

In the case of `CCN1CCN(c2nc(-c3ccccc3C)cc3cc(C)ccc23)CC1`, the concentration for half-maximal inhibition (IC50) came out at 62 µM in the test on SK-OV-3, 12.8 µM with SK-MEL-2, 21 µM with A549 and 8.65 µM in the test on HCT-15.

For `CC(=O)N[C@H]1CC[C@H](Nc2nc(-c3ccccc3)cc3ccccc23)CC1`, the IC50 in the test on SK-OV-3 worked out at 186 µM; in the test with SK-MEL-2, 183 µM; with A549, 145 µM; with HCT-15, 253 µM. Further, the Activity result in test [1] is “Weak activity”.

`Cc1ccc2c(NCc3ccccc3)nc(-c3ccccc3)cc2c1`: the concentration for half-maximal inhibition (IC50) came out at 156 µM in the test with SK-OV-3, 94.4 µM in the test on SK-MEL-2, 122 µM in the test on A549 and 64.2 µM with HCT-15.

Regarding `CN1CCCN(c2nc(-c3ccccc3)cc3ccccc23)CC1`, the IC50 turned out to be 17 µM in the test with SK-OV-3, 8.38 µM in the test with SK-MEL-2, 10.8 µM with A549 and 11.1 µM in the test with HCT-15. In addition, in test [5], the Activity result was “Greater activity than Camptothecin”.

As to `CCN1CCN(c2nc(-c3ccc(C)cc3)cc3cc(C)ccc23)CC1`, the half-maximal inhibitory concentration (IC50) with SK-OV-3 is 63.4 µM; with SK-MEL-2 it was 14.4 µM; in the test on A549 it was 26.9 µM; in the test with HCT-15 it was 8.07 µM. Besides, the Activity result in test [1] was “Weak activity”.

Regarding `Cc1cccc(-c2cc3ccccc3c(NCc3ccccc3)n2)c1`, the half-maximal inhibitory concentration (IC50) worked out at 168 µM in the test on SK-OV-3, 85 µM in the test with SK-MEL-2, 103 µM in the test on A549 and 108 µM in the test on HCT-15. Further, the Activity result in test [1] was “Weak activity”.

On to `Cc1ccc2c(NCCN)nc(-c3ccccc3C)cc2c1`, for which the IC50 with SK-OV-3, in the test on SK-MEL-2, in the test with A549 and in the test with HCT-15 was above 300 µM each time. For the same compound, the Activity entry in test [1] is “Weak activity”.

As to `Nc1nc(-c2ccccc2)cc2ccccc12`, the IC50 in the test with SK-OV-3 turned out to be 2.03 µM; with SK-MEL-2, 1.48 µM; in the test on A549, 2.73 µM; in the test with HCT-15, 1.87 µM.

Turning to `CCN1CCN(c2nc(-c3ccccc3)cc3ccccc23)CC1`, the IC50 with SK-OV-3 came to 68.9 µM; with SK-MEL-2, 95.7 µM; with A549 it was 55.4 µM; with HCT-15, 7.22 µM. Further, the Activity result in test [1] is “Weak activity”.

`Cc1ccc(-c2cc3ccccc3c(NCc3ccccc3)n2)cc1`: the IC50 in the test on SK-OV-3 came to 193 µM; in the test on SK-MEL-2, 133 µM; with A549, 168 µM; with HCT-15, 171 µM.

As for `CN1CCCN(c2nc(-c3ccc(Cl)cc3)cc3ccccc23)CC1`, the IC50 came to 20 µM with SK-OV-3, 8.55 µM in the test on SK-MEL-2, 11.8 µM in the test with A549 and 9.78 µM with HCT-15.

For `COc1cccc2c1C(=O)c1c(O)c3c(c(O)c1C2=O)C[C@@](O)(C(C)=O)C[C@@H]3O[C@H]1C[C@H](N)[C@H](O)[C@H](C)O1` [DAUNORUBICIN], the Cytotoxicity stood at 0.52 µg/mL in the test with OCI-AML2 [2], 0.43 µg/mL in the test on OCI-AML2 [3] and 0.001 µg/mL in the test with OCI-AML2 [4].

As for `CN1CCN(c2nc(-c3ccccc3)cc3ccccc23)CC1`, the IC50 amounted to 13.7 µM in the test on SK-OV-3, 14.5 µM in the test with SK-MEL-2, 13.6 µM with A549 and 13.9 µM in the test with HCT-15.

Turning to `Cc1ccc(-c2cc3ccccc3c(N3CCCN(C)CC3)n2)cc1`, the half-inhibitory concentration (IC50) in the test with SK-OV-3 stood at 9.34 µM; in the test on SK-MEL-2, 6.18 µM; with A549, 1.22 µM; with HCT-15, 7.84 µM.

As for `COc1cccc2c1C(=O)c1c(O)c3c(c(O)c1C2=O)C[C@@](O)(C(=O)CO)C[C@@H]3O[C@H]1C[C@H](N)[C@H](O)[C@H](C)O1` [DOXORUBICIN], the 50% inhibitory concentration (IC50) with SK-OV-3 came to 1.17 µM; in the test on SK-MEL-2, 4.78 µM; in the test with HCT-15 it was 1.67 µM. The Cytotoxicity with OCI-AML2 [2] worked out at 1.93 µg/mL; in the test with OCI-AML2 [3], 3.2 µg/mL; in the test with OCI-AML2 [4] it was 0.01 µg/mL.

For `Cc1ccc2c(NCCN)nc(-c3ccccc3)cc2c1`, the IC50 in the test with SK-OV-3, with SK-MEL-2, with A549 and in the test with HCT-15 was above 300 µM throughout. In test [5], the Activity entry is listed as “Greater activity than Camptothecin”.

On to `Cc1ccc2c(N3CCCN(C)CC3)nc(-c3ccccc3C)cc2c1`, for which the IC50 with SK-OV-3 was 0.7 µM; with SK-MEL-2, 0.99 µM; in the test on A549, 0.44 µM; with HCT-15, 1.2 µM.

`Cc1ccc(-c2cc3cc(C)ccc3c(NCCN)n2)cc1`: the half-maximal inhibitory concentration (IC50) in the test with SK-OV-3, in the test with SK-MEL-2, in the test on A549 and in the test on HCT-15 was above 300 µM in each case. Moreover, the Activity entry in test [5] is “Greater activity than Camptothecin”.

For the compound `N[C@H]1CC[C@H](Nc2nc(-c3ccccc3)cc3ccccc23)CC1`, the 50% inhibitory concentration (IC50) with SK-OV-3 is 4.36 µM; in the test with SK-MEL-2, 7.7 µM; in the test with A549, 7.95 µM; in the test with HCT-15 it was 7.24 µM.

On to `CN1CCCN(c2nc(-c3ccc(Br)cc3)cc3ccccc23)CC1`, for which the IC50 in the test with SK-OV-3 is 3.85 µM; with SK-MEL-2, 4.12 µM; in the test with A549 it was 6.04 µM; in the test with HCT-15, 5.26 µM.

For the compound `CCN1CCN(c2nc(-c3ccccc3Cl)cc3cc(C)ccc23)CC1`, the IC50 is 195 µM in the test on SK-OV-3, 5.58 µM with SK-MEL-2, 13.4 µM in the test with A549 and 5.58 µM in the test on HCT-15. The Activity entry in test [5] is recorded as “Greater activity than Camptothecin”.

In the case of `Cc1ccccc1-c1cc2ccccc2c(N)n1`, the half-inhibitory concentration (IC50) was determined as 1.81 µM in the test on SK-OV-3, 2.11 µM with SK-MEL-2, 3.14 µM with A549 and 1.92 µM in the test with HCT-15.

For `Cc1ccccc1-c1cc2ccccc2c(N[C@H]2CC[C@H](N)CC2)n1`, the concentration for half-maximal inhibition (IC50) in the test on SK-OV-3 came to 9.17 µM; with SK-MEL-2, 6.45 µM; with A549, 10.2 µM; in the test on HCT-15 it was 7.65 µM. The Activity entry in test [1] was “Weak activity”.

Regarding `CN1CCCN(c2nc(-c3cccc4ccccc34)cc3ccccc23)CC1`, the half-inhibitory concentration (IC50) in the test with SK-OV-3 was found to be 3.64 µM; in the test with SK-MEL-2 it was 1.98 µM; in the test with A549, 0.52 µM; in the test on HCT-15, 1.93 µM. Besides, in test [1], the Activity entry was “Weak activity”.

On to `Cc1ccc2c(NCCN)nc(-c3ccccc3Cl)cc2c1`, for which the IC50 with SK-OV-3, with SK-MEL-2, in the test with A549 and in the test with HCT-15 was above 300 µM in each case. Besides, the Activity result in test [1] is “Weak activity”.

On to `Cc1cccc(-c2cc3ccccc3c(N3CCCN(C)CC3)n2)c1`, for which the IC50 in the test with SK-OV-3 was determined as 8.22 µM; in the test on SK-MEL-2 it was 8.85 µM; in the test on A549 it was 8.57 µM; in the test with HCT-15, 9.2 µM. Moreover, the Activity result in test [1] was “Weak activity”.

Regarding `c1ccc(CNc2nc(-c3ccccc3)cc3ccccc23)cc1`, the 50% inhibitory concentration (IC50) in the test on SK-OV-3 came out at 102 µM; in the test on SK-MEL-2, 83 µM; with A549, 177 µM; in the test with HCT-15 it was 87.4 µM. Also, the Activity entry in [1] was “Weak activity”.
